Paper PMC9302689 (British Journal of Clinical Pharmacology, 2022)

How the values were obtained:
[1] = system: healthy male subjects; test: NeuroCart body sway; assay type: in vivo, human; settings: 12-hour post-dose period
Method in brief: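 Single-dose, placebo-controlled study in fasted healthy men, tested twice pre-dose and at 0.5–10 h post-dose. Anteroposterior sway was recorded with eyes closed using a Wright-type ataxiameter. Movements over 2 min were integrated and expressed in mm. Values were ln-transformed, and change from baseline over 12 h was analysed by MMRM against pooled placebo, baseline as covariate, then back-transformed.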

[2] = system: healthy male subjects; test: NeuroCart adaptive tracking; assay type: in vivo, human; settings: 12-hour post-dose period
Method in brief: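 Fasted healthy men received a single dose or placebo capsule. Testing was done in a quiet, dim room, one subject at a time, after training at screening. Runs were twice pre-dose and at 0.5–10 h post-dose. The read-out was mean circle speed as % of maximum over 3.5 min. Change from baseline over 12 h was analysed by MMRM against pooled placebo, with baseline as covariate.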

[3] = system: healthy male subjects; test: VAS Bowdle; assay type: in vivo, human; settings: 12-hour post-dose period
Method in brief: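 Psychedelic effects were rated on 13 lines scored from 0 (not at all) to 100 mm (extremely), twice pre-dose and at 0.5–10 h post-dose. Change from baseline over 12 h was analysed by MMRM with baseline as covariate. The 3 mg dose group, not placebo, served as the reference.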

[4] = system: healthy male subjects; test: Orthostatic hypotension; assay type: in vivo, human
[5] = molecular target: μ receptor (Homo sapiens, UniProt P35372); test: In vitro binding affinity, μ receptor
[6] = molecular target: T1, α1A‐adrenoceptor (Homo sapiens, UniProt P35348); test: In vitro binding affinity, α1A-adrenoceptor; settings: read-out: Ki, α1A-adrenoceptor; preclinical in vitro panel
T1 sequence (P35348 1-466): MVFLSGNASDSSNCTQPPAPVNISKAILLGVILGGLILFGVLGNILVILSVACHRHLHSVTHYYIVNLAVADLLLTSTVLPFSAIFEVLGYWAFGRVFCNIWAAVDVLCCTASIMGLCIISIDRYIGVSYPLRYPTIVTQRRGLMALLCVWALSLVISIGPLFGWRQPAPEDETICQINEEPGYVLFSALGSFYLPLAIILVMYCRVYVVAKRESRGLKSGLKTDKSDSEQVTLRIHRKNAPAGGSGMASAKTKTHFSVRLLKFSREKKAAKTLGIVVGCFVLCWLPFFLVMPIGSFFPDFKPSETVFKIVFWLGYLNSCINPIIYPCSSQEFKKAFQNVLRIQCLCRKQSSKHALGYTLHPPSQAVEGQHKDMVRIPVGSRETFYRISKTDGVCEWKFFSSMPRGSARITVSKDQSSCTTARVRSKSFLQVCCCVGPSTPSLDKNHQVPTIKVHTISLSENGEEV

[7] = molecular target: T2, α1B‐adrenoceptor (Homo sapiens, UniProt P35368); test: In vitro binding affinity, α1B-adrenoceptor; settings: read-out: Ki, α1B-adrenoceptor; preclinical in vitro panel
T2 sequence (P35368 1-520): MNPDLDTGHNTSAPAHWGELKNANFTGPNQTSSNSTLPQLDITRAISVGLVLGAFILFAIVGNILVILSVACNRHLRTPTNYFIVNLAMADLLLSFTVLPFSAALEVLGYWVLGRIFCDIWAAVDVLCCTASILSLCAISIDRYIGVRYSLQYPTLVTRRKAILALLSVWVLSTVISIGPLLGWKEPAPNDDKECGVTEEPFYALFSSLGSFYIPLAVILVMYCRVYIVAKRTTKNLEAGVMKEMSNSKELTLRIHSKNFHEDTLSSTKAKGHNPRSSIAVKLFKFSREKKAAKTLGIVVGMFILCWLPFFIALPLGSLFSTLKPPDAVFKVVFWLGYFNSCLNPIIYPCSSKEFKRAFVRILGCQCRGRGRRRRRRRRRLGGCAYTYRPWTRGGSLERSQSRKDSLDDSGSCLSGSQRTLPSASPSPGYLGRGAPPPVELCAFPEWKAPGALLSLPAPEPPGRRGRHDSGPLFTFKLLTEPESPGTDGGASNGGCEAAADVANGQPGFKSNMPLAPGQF

[8] = system: dopamine release induced by infusion of NMDA in the striatum; test: NMDA-induced dopamine release in the striatum; assay type: in vivo; settings: rats, oral dose of 10 mg/kg
[9] = molecular target: hERG channel (Homo sapiens, UniProt Q12809); test: In vitro hERG channel testing; assay type: biochemical
[10] = system: neuronal abnormalities; test: Preclinical test for neuronal abnormalities; assay type: in vivo; settings: up to a HED of 3360 mg

μ receptor, sequence (P35372 whole entry): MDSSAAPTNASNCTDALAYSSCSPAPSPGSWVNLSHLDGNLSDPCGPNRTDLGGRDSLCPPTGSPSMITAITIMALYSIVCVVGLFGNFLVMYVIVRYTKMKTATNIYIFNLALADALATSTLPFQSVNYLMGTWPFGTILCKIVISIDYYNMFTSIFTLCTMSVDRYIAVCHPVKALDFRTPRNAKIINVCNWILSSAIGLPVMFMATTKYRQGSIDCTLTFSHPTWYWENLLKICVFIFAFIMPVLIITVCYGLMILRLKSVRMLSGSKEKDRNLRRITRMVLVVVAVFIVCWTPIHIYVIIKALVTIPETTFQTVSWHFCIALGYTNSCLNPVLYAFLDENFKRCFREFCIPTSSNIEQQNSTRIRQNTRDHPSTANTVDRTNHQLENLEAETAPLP
hERG channel, sequence (Q12809 whole entry): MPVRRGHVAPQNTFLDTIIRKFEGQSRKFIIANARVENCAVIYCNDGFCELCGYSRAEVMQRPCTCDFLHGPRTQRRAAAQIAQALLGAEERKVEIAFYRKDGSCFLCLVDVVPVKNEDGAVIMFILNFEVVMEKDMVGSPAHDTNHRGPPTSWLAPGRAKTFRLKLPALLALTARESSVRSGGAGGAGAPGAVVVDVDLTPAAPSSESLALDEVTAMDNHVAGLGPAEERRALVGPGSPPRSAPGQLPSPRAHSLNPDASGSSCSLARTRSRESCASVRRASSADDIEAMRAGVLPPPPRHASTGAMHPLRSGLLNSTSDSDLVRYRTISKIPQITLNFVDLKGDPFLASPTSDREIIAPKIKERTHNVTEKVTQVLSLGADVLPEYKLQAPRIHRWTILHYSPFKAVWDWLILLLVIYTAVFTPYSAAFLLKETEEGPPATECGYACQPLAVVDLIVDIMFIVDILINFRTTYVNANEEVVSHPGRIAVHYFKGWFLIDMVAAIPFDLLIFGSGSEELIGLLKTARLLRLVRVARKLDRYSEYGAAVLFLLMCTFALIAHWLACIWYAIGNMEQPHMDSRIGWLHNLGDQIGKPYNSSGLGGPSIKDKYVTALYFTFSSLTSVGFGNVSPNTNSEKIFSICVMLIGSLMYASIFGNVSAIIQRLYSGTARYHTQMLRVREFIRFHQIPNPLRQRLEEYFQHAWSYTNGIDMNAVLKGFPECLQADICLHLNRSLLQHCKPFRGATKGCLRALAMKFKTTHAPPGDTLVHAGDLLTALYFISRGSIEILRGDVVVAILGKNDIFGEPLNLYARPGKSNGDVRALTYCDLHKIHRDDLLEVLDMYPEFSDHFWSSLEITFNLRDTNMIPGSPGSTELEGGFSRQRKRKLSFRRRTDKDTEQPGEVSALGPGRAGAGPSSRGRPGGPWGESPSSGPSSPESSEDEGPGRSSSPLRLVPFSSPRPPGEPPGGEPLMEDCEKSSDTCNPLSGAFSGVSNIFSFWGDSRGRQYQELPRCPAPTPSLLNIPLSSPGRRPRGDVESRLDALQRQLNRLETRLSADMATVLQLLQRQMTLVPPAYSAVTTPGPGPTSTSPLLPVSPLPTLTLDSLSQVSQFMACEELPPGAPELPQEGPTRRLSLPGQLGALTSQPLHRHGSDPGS

SMILES: CN1CCC23CCCCC2C1Cc1ccc(C(N)=O)cc13 (stereo not drawn) [ALKS 7119, (9α, 13α)‐17‐methylmorphinan‐3‐carboxamide]
- Body sway, LSM CFB ([1]; 3 mg single oral dose): −0.14 LOG mm
- Body sway, LSM CFB ([1]; 10 mg single oral dose): 0.16 LOG mm
- Body sway, LSM CFB ([1]; 25 mg single oral dose): −0.03 LOG mm
- Body sway, LSM CFB ([1]; 50 mg single oral dose): 0.12 LOG mm
- Body sway, LSM CFB ([1]; 75 mg single oral dose): −0.06 LOG mm
- Body sway, LSM CFB ([1]; 100 mg single oral dose): 0.08 LOG mm
- Adaptive tracking, LSM CFB ([2]; 3 mg single oral dose): 0.15%
- Adaptive tracking, LSM CFB ([2]; 10 mg single oral dose): 2.4%
- Adaptive tracking, LSM CFB ([2]; 25 mg single oral dose): 0.24%
- Adaptive tracking, LSM CFB ([2]; 50 mg single oral dose): 2.04%
- Adaptive tracking, LSM CFB ([2]; 75 mg single oral dose): 0.25%
- Adaptive tracking, LSM CFB ([2]; 100 mg single oral dose): 1.05%
- Adaptive tracking, LSM CFB ([2]; 125 mg single oral dose): 0.8%
- Adaptive tracking, LSM CFB ([2]; 150 mg single oral dose): 0.65%
- Adaptive tracking, LSM CFB ([2]; 175 mg single oral dose): 0.9%
- Adaptive tracking, LSM CFB ([2]; 200 mg single oral dose): 0.72%
- VAS Bowdle “external perception”, LSM CFB ([3]; 3 mg single oral dose): 0.00
- VAS Bowdle “feeling high”, LSM CFB ([3]; 3 mg single oral dose): 0.00
- VAS Bowdle “internal perception”, LSM CFB ([3]; 3 mg single oral dose): 0.00
- VAS Bowdle “external perception”, LSM CFB ([3]; 10 mg single oral dose): 0.00
- VAS Bowdle “feeling high”, LSM CFB ([3]; 10 mg single oral dose): 0.00
- VAS Bowdle “internal perception”, LSM CFB ([3]; 10 mg single oral dose): 0.00
- VAS Bowdle “external perception”, LSM CFB ([3]; 25 mg single oral dose): 0.00
- VAS Bowdle “feeling high”, LSM CFB ([3]; 25 mg single oral dose): 0.00
- VAS Bowdle “internal perception”, LSM CFB ([3]; 25 mg single oral dose): 0.00
- VAS Bowdle “external perception”, LSM CFB ([3]; 50 mg single oral dose): 0.00
- VAS Bowdle “feeling high”, LSM CFB ([3]; 50 mg single oral dose): 0.00
- VAS Bowdle “internal perception”, LSM CFB ([3]; 50 mg single oral dose): 0.00
- VAS Bowdle “external perception”, LSM CFB ([3]; 75 mg single oral dose): 0.00
- VAS Bowdle “feeling high”, LSM CFB ([3]; 75 mg single oral dose): 0.00
- VAS Bowdle “internal perception”, LSM CFB ([3]; 75 mg single oral dose): 0.00
- VAS Bowdle “external perception”, LSM CFB ([3]; 100 mg single oral dose): 0.00
- VAS Bowdle “feeling high”, LSM CFB ([3]; 100 mg single oral dose): 0.00
- VAS Bowdle “internal perception”, LSM CFB ([3]; 100 mg single oral dose): 0.00
- VAS Bowdle “external perception”, LSM CFB ([3]; 125 mg single oral dose): 0.00
- VAS Bowdle “feeling high”, LSM CFB ([3]; 125 mg single oral dose): 0.00
- VAS Bowdle “internal perception”, LSM CFB ([3]; 125 mg single oral dose): 0.00
- VAS Bowdle “external perception”, LSM CFB ([3]; 150 mg single oral dose): 0.00
- VAS Bowdle “feeling high”, LSM CFB ([3]; 150 mg single oral dose): 0.00
- VAS Bowdle “internal perception”, LSM CFB ([3]; 150 mg single oral dose): 0.00
- VAS Bowdle “external perception”, LSM CFB ([3]; 175 mg single oral dose): 0.00
- VAS Bowdle “feeling high”, LSM CFB ([3]; 175 mg single oral dose): 0.00
- VAS Bowdle “internal perception”, LSM CFB ([3]; 175 mg single oral dose): 0.00
- VAS Bowdle “external perception”, LSM CFB ([3]; 200 mg single oral dose): 0.00
- VAS Bowdle “feeling high”, LSM CFB ([3]; 200 mg single oral dose): 0.00
- VAS Bowdle “internal perception”, LSM CFB ([3]; 200 mg single oral dose): 0.00
- Incidence of orthostatic hypotension ([4]; 200 mg dosing group, three subjects): 37.5%
- Incidence of orthostatic hypotension ([4]; all ALKS 7119 dose groups (placebo 15%)): 17.5%
- Affinity for μ receptor lower than for SERT [5]: 17 fold
- Ki ([5]; read-out: Ki, μ receptor, preclinical in vitro panel): 0.6 µM
- Ki [6]: 0.98 µM
- Ki [7]: 1.8 µM
- Effect on dopamine release induced by NMDA infusion in the striatum [8]: completely blocked dopamine release
- hERG IC50 [9]: 54.3488 µg/mL
- IC50 ([9]; read-out: hERG IC50): 191 µM
- Potential to induce neuronal abnormalities [10]: no potential to induce neuronal abnormalities
